Assay results published in ChEMBL document CHEMBL1121426, “Structure-activity study of antiulcerous and antiinflammatory drugs by discriminant analysis” (J Med Chem, 1980).

Experiments:
[1] = Partition coefficient (logP); type: physicochemical; settings: octanol/water
Rattus norvegicus [2] = assay: Antiulcer activity in rat at the dose of 20 mg/kg administered intraperitoneally.; type: functional; settings: ip, route intraperitoneal
Procedure, shortened: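 Pyloric ligation was done under ether on Wistar-King rats (200-250 g, 10 per group) fasted 24 h. Drug was suspended at 10 mg/mL in 0.9% saline with a trace of Tween 80 and given ip at 20 mg/kg; controls received saline. Forestomach ulcers were scored macroscopically 18 h later as an ulcer index. Percent inhibition was taken versus the mean control index; error <±10%.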

Rattus norvegicus [3] = assay: Tested for inhibition of edema growth in rat; type: functional; design: concentration or dose not given beside the values
Procedure, shortened: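 Carrageenin paw edema in male Wistar rats (120-150 g, 10 per group). Dosing was oral, as 1% suspensions in 0.5% aqueous Na-CMC: phenylacetic acids at 100 mg/kg, aminouracils at 200 mg/kg. Paw volume was read by mercury displacement before and 3 h after injection. Percent inhibition of mean swelling was taken versus control; error <±10%.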

SMILES | logP [1] | inhibition in vivo at 20 mg/kg (Rattus norvegicus [2]) [%] | Inhibition (Rattus norvegicus [3]) [%]
Nc1nc(N)nc(-c2ccccc2I)n1 | 1.41 | -7 | 
Nc1nc(N)nc(-c2ccc(Cl)cc2)n1 |  | 69 | 
Nc1nc(N)nc(-c2cccc([N+](=O)[O-])c2)n1 | 1.57 | 85 | 
Cc1c(N2CCOCC2)c(=O)n(-c2ccccc2)c(=O)n1C | 0.69 |  | 35
O=C(O)Cc1cccc(Br)c1 | 2.36 |  | 0
Nc1nc(N)nc(-c2cccc(F)c2)n1 | 1.73 | 70 | 
CCCNc1c(C)n(C)c(=O)n(-c2ccccc2)c1=O | 1.2 |  | 64
Nc1nc(N)nc(-c2cccc(C(F)(F)F)c2)n1 | 2.67 | 81 | 
Nc1nc(N)nc(-c2ccc(F)cc2)n1 | 1.61 | 84 | 
Nc1nc(N)nc(-c2cccc(SC(F)(F)F)c2)n1 | 3.2 | 87 | 
CCn1c(=O)c(N(C)C)c(C)n(-c2ccccc2)c1=O | 2.29 |  | 51
Nc1nc(N)nc(-c2ccc([N+](=O)[O-])cc2)n1 | 1.6 | 41 | 
CCCCNc1c(C)n(C)c(=O)n(-c2ccccc2)c1=O | 1.69 |  | 48
Nc1nc(N)nc(-c2ccccc2Br)n1 | 1.26 | 26 | 
Nc1nc(N)nc(-c2ccc(Cl)cc2Br)n1 | 2.09 | 96 | 
Cc1ccccc1-c1nc(N)nc(N)n1 | 1.26 | 28 | 
Cc1c(N(C)C)c(=O)n(C)c(=O)n1-c1ccc(Cl)cc1 | 2.32 |  | 41
O=C(O)Cc1cccc(Cl)c1 | 1.59 |  | 0
CCOc1ccccc1-c1nc(N)nc(N)n1 | 1.03 | -5 | 
CCN(CC)c1c(C)n(-c2ccccc2)c(=O)n(C)c1=O | 2.19 |  | 46

SMILES | logP [1] | inhibition in vivo at 20 mg/kg (Rattus norvegicus [2]) [%] | Inhibition (Rattus norvegicus [3]) [%]
CS(=O)(=O)c1cccc(-c2nc(N)nc(N)n2)c1 | 0.29 | -6 | 
Cc1c(NCC(C)C)c(=O)n(-c2ccccc2)c(=O)n1C | 1.48 |  | 58
CCCNc1c(C)n(-c2ccccc2)c(=O)n(C)c1=O | 1.7 |  | 45
Nc1nc(N)nc(-c2cc(Br)ccc2F)n1 | 1.94 | 100 | 
Nc1nc(N)nc(-c2cc(Br)ccc2Br)n1 | 2.09 | 43 | 
CSc1cccc(-c2nc(N)nc(N)n2)c1 | 2.16 | 49 | 
Nc1nc(N)nc(-c2ccccc2Cl)n1 | 1.19 | 36 | 
C=CCn1c(=O)c(N(C)C)c(C)n(-c2ccccc2)c1=O | 1.98 |  | 75
Cc1c(N2CCOCC2)c(=O)n(C)c(=O)n1C1CCCCC1 | 2.39 |  | 44
Nc1nc(N)nc(-c2cccc(Br)c2)n1 | 2.44 | 96 | 
COc1cc(CC(=O)O)cc(-c2ccccc2Cl)c1 | 3.66 |  | 75
COc1ccccc1-c1nc(N)nc(N)n1 | 0.58 | 1 | 
COc1cccc(CC(=O)O)c1 | 1.45 |  | -3
Cc1c(N2CCCC2)c(=O)n(-c2ccccc2)c(=O)n1C | 2.26 |  | 32
Nc1nc(N)nc(-c2cc(Br)ccc2Cl)n1 | 2.04 | 86 | 
CCc1ccccc1-c1nc(N)nc(N)n1 | 1.65 | 20 | 
COc1cc(CC(=O)O)cc(-c2ccc(Cl)cc2)c1 | 3.71 |  | 66
Nc1nc(N)nc(-c2ccccc2)n1 [BENZOGUANAMINE] | 1.36 | 70 | 
CC(C)Cc1ccc(CC(=O)O)cc1 [IBUFENAC] | 3.38 |  | 32
Nc1nc(N)nc(-c2cc(Cl)ccc2Cl)n1 [IRSOGLADINE] | 1.97 | 100 | 
